Experiments:
[1] = molecular target: T1, Rho guanine nucleotide exchange factor 1 (Homo sapiens) (UniProt Q92888); experiment: (§1) Inhibition of p115 DHPH22 domain (395 to 766 residues) (unknown origin) interaction with GDP-loaded His-tagged RhoA F25N mutant (1 to 180 residues) assessed as reduction in BODIPY-GTP-GDP exchange at 200 uM pretreated for 30 mins followed by RhoA addition by fluorescence based spectrophotometric method relative to control
T1 sequence (whole entry): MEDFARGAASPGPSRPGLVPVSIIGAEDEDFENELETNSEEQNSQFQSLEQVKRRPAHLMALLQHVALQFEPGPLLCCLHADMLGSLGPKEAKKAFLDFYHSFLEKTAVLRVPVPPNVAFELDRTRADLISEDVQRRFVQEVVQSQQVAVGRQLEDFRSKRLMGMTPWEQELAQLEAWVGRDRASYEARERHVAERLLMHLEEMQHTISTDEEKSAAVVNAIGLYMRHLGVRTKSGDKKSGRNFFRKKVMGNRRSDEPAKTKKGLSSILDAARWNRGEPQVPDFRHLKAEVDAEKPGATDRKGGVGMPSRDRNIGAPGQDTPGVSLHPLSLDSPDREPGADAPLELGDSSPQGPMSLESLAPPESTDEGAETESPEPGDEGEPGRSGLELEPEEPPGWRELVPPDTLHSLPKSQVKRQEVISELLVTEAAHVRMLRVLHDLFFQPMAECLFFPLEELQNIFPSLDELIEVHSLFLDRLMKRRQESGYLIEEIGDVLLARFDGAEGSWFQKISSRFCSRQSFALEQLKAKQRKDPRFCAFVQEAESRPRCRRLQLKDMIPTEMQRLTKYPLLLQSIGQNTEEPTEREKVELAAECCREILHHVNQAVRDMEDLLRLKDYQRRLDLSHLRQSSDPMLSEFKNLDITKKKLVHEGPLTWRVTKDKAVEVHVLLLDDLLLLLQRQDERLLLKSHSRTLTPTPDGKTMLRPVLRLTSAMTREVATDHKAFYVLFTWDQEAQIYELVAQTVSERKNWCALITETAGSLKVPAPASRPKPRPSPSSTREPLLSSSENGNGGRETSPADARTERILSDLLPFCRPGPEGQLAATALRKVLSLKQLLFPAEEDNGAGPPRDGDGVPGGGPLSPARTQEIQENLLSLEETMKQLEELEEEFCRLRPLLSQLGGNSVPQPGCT

[2] = molecular target: T2, Neuroepithelial cell-transforming gene 1 protein (Homo sapiens) (UniProt Q7Z628); experiment: as §1, with “Net1 (149” for “p115 DHPH22 domain (395”, “501” for “766”
T2 sequence (whole entry): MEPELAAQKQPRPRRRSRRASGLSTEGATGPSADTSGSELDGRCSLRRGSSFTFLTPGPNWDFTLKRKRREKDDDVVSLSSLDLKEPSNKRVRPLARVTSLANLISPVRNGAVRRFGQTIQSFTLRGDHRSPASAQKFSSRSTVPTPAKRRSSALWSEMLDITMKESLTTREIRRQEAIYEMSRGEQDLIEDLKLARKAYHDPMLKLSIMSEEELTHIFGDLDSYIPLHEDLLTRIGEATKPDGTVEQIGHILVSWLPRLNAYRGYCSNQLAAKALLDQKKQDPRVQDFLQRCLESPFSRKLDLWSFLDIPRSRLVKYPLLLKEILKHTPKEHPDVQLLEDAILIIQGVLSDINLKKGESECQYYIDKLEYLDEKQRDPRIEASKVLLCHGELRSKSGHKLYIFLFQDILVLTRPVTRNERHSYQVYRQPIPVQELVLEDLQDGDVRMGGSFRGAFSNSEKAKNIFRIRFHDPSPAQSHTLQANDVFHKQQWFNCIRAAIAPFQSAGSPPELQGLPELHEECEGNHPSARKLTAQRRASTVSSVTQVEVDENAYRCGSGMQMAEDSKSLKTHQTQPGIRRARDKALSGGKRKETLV

[3] = molecular target: Neuroepithelial cell-transforming gene 1 protein (Homo sapiens, UniProt Q7Z628, F25N); experiment: Inhibition of Net1 (149 to 501 residues) (unknown origin) interaction with GDP-loaded His-tagged RhoA F25N mutant (1 to 180 residues) assessed as reduction in BODIPY-GTP-GDP exchange pretreated for 30 mins followed by RhoA addition by fluorescence based spectrophotometric method
Method in brief: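 Exchange is started with 0.1 μM GDP-loaded His-RhoA F25N (1−180). Fluorescence (ex 480/em 540 nm) is read every minute, and initial rate is taken over the first 15 min. Controls are run with and without GEF.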

[4] = molecular target: Rho guanine nucleotide exchange factor 1 (Homo sapiens, UniProt Q92888, F25N); experiment: Inhibition of p115 DHPH22 domain (395 to 766 residues) (unknown origin) interaction with GDP-loaded His-tagged RhoA F25N mutant (1 to 180 residues) assessed as reduction in BODIPY-GTP-GDP exchange pretreated for 30 mins followed by RhoA addition by fluorescence based spectrophotometric method

| Structure (SMILES) | inhibition [1] [%] | inhibition [2] [%] | IC50 [3] [µM] | IC50 [4] [µM] |
| --- | --- | --- | --- | --- |
| COc1c(O)cc2c3c(cc4ccccc4c13)NC(=O)C2=O | 0 | 4 |  |  |
| CN1CCc2cc3c(c4c2c1cc1ccccc14)OCO3 [DEHYDROROEMERINE] | 21 | 83 | 120 |  |
| C=CCC/C=C/C#CC#CCCCCCCCC(=O)O | 0 |  |  |  |
| C=CCC/C=C/C#CC#CCCCCCCCC[C@H]1C(=O)O[C@H](C)[C@@H]1OC(C)=O | 0 |  |  |  |
| COc1cc(C)c2c(c1C=O)Oc1c(c(C)c(O)c3c1C(O)OC3=O)OC2=O (stereo unspecified) [STICTIC ACID] | 50.5 |  |  | 187 |
| COc1c(O)cc2c3c(cc4c(O)cccc4c13)NC2=O | 0 | 5 |  |  |
| C=CCC/C=C\C#CC#CCCCCCC[C@H]1C(=O)O[C@H](C)[C@@H]1OC(C)=O | 0 |  |  |  |
| C=CCC/C=C\C#CC#CCCCCCCC1=C[C@@H](C)OC1=O | 0 |  |  |  |
| C=CCC/C=C/C#CC#CCCCCCC[C@H]1C(=O)O[C@H](C)[C@@H]1OC(C)=O | 10 |  |  |  |
| COc1cc(C)c2c(c1)Oc1c(cc(OC)cc1C(=O)O)OC2=O | 1 | 5 |  |  |

— ChEMBL document CHEMBL4145642, “Natural Inhibitors of the RhoA-p115 Complex from the Bark of Meiogyne baillonii” (J Nat Prod, 2018)
